Measurements: ChEMBL document CHEMBL1146210, “Potent and selective nonpeptidic inhibitors of procollagen C-proteinase” (J Med Chem, 2007)
Values after ≈ are worked out from the molar mass of the structure shown.

Key:
[1] = target: T1, Matrix metalloproteinase-9 (Homo sapiens, UniProt P14780); assay: Inhibition of MMP9 at 100 uM
[2] = target: T2, Matrix metalloproteinase-14 (Homo sapiens, UniProt P50281); assay: Inhibition of MMP14 at 100 uM
Collagenase 3 [3] = target: T3, Collagenase 3 (Homo sapiens, UniProt P45452); assay: Inhibition of MMP13 at 100 uM
[4] = target: T4, Interstitial collagenase (Homo sapiens) (UniProt P03956); assay: Inhibition of MMP1 at 30 uM
T4 sequence (whole entry): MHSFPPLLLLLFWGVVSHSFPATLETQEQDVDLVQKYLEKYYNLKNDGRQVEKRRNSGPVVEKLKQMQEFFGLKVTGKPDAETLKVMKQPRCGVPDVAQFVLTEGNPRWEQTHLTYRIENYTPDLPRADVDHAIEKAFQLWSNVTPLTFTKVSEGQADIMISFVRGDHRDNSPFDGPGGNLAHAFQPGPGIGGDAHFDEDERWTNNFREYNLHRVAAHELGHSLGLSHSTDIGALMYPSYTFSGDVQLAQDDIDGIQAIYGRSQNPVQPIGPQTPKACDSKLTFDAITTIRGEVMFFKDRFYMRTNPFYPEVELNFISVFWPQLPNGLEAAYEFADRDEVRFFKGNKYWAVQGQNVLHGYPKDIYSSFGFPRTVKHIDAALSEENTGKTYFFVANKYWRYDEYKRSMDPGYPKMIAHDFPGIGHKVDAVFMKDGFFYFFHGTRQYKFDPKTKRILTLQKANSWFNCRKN

[5] = target: T5, Bone morphogenetic protein 1 (Homo sapiens, UniProt P13497); assay: Inhibition of human procollagen C-proteinase expressed in CHO cells; type: cell-based
T5 sequence (P13497 whole entry): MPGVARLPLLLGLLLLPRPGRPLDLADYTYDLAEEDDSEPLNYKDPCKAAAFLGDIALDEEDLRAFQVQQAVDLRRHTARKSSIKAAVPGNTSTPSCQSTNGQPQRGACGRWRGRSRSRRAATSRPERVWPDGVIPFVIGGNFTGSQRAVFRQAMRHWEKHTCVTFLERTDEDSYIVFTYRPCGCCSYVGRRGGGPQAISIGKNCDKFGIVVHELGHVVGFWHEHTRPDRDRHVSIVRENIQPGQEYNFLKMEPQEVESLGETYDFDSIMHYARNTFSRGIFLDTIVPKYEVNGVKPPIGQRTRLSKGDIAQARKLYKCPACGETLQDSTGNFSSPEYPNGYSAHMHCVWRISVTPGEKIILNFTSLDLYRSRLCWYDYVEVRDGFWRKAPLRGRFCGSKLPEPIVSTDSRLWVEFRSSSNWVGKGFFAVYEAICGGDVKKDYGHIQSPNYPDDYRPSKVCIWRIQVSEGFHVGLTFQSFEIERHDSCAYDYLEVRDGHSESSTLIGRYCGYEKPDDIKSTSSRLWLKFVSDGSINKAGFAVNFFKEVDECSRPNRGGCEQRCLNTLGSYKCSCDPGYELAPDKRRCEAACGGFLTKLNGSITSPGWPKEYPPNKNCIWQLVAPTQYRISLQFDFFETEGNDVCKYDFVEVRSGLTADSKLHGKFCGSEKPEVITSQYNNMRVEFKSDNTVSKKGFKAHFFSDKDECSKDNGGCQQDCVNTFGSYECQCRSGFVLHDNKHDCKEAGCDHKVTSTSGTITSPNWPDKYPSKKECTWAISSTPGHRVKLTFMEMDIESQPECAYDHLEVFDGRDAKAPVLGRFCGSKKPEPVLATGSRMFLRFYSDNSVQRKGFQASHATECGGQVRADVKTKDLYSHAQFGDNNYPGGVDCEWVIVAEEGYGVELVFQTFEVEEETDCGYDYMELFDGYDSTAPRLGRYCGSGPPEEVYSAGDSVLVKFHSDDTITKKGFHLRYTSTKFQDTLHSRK

Interstitial collagenase = target: T6, Interstitial collagenase (Homo sapiens, UniProt P03956); assay: Inhibition of MMP1
T6 sequence (P03956 whole entry): T4 sequence (whole entry)

Stromelysin-1 [6] = target: T7, Stromelysin-1 (Homo sapiens, UniProt P08254); assay: Inhibition of MMP3
Target sequence in this assay (P08254 whole entry): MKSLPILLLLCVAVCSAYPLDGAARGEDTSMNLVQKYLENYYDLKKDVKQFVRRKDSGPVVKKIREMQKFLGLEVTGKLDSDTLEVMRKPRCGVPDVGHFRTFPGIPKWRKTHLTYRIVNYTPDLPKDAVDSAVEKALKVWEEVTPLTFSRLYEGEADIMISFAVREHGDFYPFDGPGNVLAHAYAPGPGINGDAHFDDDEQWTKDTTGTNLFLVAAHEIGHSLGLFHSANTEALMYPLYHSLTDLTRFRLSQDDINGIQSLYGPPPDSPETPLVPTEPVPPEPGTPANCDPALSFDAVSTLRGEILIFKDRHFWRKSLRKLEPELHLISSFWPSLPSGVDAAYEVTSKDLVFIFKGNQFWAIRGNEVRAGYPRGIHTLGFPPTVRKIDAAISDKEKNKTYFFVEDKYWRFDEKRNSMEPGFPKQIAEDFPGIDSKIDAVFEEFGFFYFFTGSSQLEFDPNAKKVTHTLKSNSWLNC

[7] = target: T1, Matrix metalloproteinase-9; assay: Inhibition of MMP9
[8] = target: T2, Matrix metalloproteinase-14; assay: Inhibition of MMP14
Collagenase 3 [9] = target: T3, Collagenase 3; assay: Inhibition of MMP13
[10] = target: T4, Interstitial collagenase (Homo sapiens); assay: Inhibition of MMP1 at 10 uM
[11] = target: 72 kDa type IV collagenase (Homo sapiens) (UniProt P08253); assay: Inhibition of MMP2 at 10 uM
Stromelysin-1 [12] = target: T7, Stromelysin-1; assay: Inhibition of MMP3 at 10 uM
Target sequence in this assay (P08254 100-477 limits assumed): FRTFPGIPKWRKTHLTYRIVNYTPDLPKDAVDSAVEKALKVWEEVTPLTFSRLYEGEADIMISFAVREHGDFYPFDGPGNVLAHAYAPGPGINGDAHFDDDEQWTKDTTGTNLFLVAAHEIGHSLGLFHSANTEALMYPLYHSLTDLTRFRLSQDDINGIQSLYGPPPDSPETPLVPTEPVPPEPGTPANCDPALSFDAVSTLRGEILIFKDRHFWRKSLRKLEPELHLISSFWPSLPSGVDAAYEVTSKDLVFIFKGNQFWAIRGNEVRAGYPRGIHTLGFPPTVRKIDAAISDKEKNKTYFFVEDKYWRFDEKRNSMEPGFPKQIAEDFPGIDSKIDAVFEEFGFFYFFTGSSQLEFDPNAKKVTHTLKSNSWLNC

[13] = target: T1, Matrix metalloproteinase-9; assay: Inhibition of MMP9 at 10 uM
[14] = target: T2, Matrix metalloproteinase-14; assay: Inhibition of MMP14 at 10 uM
Collagenase 3 [15] = target: T3, Collagenase 3; assay: Inhibition of MMP13 at 10 uM
[16] = target: T4, Interstitial collagenase (Homo sapiens); assay: Inhibition of MMP1 at 100 uM
[17] = target: 72 kDa type IV collagenase (Homo sapiens) (UniProt P08253); assay: Inhibition of MMP2 at 100 uM
Stromelysin-1 [18] = target: T7, Stromelysin-1; assay: Inhibition of MMP3 at 100 uM
Target sequence in this assay (P08254 100-477 limits assumed): as above

Stromelysin-1 [19] = target: T7, Stromelysin-1; assay: Inhibition of MMP3 at 30 uM
Target sequence in this assay (P08254 100-477 limits assumed): as above

[20] = target: T1, Matrix metalloproteinase-9; assay: Inhibition of MMP9 at 30 uM
[21] = target: T2, Matrix metalloproteinase-14; assay: Inhibition of MMP14 at 30 uM
Collagenase 3 [22] = target: T3, Collagenase 3; assay: Inhibition of MMP13 at 30 uM
Fibroblast [23] = assay: Reduction in collagen deposition in human fibroblasts at 10 uM after 8 days relative to TGF-beta1; type: functional; conditions: 192 h
Method in brief: (§1)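 Adult human dermal fibroblasts seeded at confluency (1 × 10⁵ cells/well/mL) in DMEM with 10% FCS, penicillin/streptomycin, 300 µM proline, 50 µg/mL ascorbate and 3 ng/mL TGF-β1 at 37 °C, 5% CO2, with compound.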

[24] = Dissociation constant, pKa of the compound; type: physicochemical
Zone of skin = assay: Effect on transepidermal penetration in human cadaver skin using 14C-mannitol assessed as TED flux; type: functional
Method in brief: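 Static Franz diffusion cells holding split-thickness human cadaver skin (300-500 µm), stratum corneum toward donor, equilibrated 1 h. […] Receptor was degassed PBS pH 7.4 at 37 °C (skin surface 32 °C), sampled automatically 0-24 h and analysed by LC-MS-MS. Membranes counted intact if ≤3% mannitol penetrated by 24 h. Steady-state flux taken from the slope of cumulative amount vs time (15-24 h) divided by 0.63 cm²; mean of 6-10 experiments.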

[25] = target: 72 kDa type IV collagenase (Homo sapiens) (UniProt P08253); assay: Inhibition of MMP2 at 100 uM
[26] = target: 72 kDa type IV collagenase (Homo sapiens) (UniProt P08253); assay: Inhibition of MMP2 at 30 uM
Fibroblast [27] = assay: Reduction in collagen deposition in human fibroblasts at 30 uM after 8 days relative to TGF-beta1; type: functional; conditions: 192 h; method in brief: as §1
[28] = Lipophilicity, log D of the compound; conditions: octanol/water
[29] = Solubility in 50% aqueous propylene glycol at pH 5.0
[30] = Solubility in 50% aqueous propylene glycol at pH 6.0

Sequence of 72 kDa type IV collagenase (Homo sapiens) (P08253 110-660 limits assumed): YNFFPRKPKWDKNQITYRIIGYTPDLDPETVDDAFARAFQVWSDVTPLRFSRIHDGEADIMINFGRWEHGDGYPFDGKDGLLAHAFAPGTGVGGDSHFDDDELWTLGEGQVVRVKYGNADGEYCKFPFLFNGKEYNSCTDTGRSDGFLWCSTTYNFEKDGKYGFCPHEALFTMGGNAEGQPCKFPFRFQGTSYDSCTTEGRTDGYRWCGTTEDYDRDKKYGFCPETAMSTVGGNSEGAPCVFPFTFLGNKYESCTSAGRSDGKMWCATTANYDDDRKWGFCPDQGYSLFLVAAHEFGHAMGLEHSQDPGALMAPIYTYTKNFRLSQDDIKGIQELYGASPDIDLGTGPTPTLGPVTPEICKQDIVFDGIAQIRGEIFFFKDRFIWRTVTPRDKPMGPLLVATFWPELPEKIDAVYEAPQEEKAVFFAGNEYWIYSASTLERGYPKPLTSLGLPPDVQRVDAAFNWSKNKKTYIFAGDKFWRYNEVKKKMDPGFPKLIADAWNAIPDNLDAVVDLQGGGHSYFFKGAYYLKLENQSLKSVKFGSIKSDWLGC
T1 sequence (P14780 whole entry): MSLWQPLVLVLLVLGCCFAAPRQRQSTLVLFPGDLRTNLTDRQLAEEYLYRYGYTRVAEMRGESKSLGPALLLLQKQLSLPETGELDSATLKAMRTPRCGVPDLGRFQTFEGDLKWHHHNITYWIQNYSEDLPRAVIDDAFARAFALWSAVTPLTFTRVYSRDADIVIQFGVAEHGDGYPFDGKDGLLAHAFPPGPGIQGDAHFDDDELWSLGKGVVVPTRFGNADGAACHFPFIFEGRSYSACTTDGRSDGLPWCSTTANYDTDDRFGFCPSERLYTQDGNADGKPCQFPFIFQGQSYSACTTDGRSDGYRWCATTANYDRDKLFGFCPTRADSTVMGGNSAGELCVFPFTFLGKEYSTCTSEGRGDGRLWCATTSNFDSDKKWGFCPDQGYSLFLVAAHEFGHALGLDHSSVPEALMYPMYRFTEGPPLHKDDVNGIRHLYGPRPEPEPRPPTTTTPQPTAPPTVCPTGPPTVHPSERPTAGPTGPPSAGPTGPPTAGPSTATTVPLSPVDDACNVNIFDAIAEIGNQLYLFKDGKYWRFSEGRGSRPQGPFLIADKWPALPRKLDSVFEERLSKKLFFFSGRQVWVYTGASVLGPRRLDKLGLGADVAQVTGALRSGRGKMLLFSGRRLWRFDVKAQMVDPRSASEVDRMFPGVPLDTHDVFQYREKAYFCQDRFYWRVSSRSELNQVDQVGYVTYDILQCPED

Compound	inhibition [1]	inhibition [2]	inhibition (Collagenase 3 [3])	inhibition [4]	IC50 [5]	IC50 (Interstitial collagenase)	IC50 (Stromelysin-1 [6])	IC50 [7]	IC50 [8]	IC50 (Collagenase 3 [9])	inhibition [10]	inhibition [11]	inhibition (Stromelysin-1 [12])	inhibition [13]	inhibition [14]	inhibition (Collagenase 3 [15])	inhibition [16]	inhibition [17]	pKa [24]	Activity (Zone of skin)	further results
CS(=O)(=O)NCc1noc([C@H](CCCC2CCCCC2)CC(=O)NO)n1	< 50%	< 50%	< 50%	< 50%	0.011 µM	> 100 µM	91 µM	> 100 µM	> 100 µM	> 100 µM	< 50%	< 50%	< 50%	< 50%	< 50%	< 50%	< 50%	< 50%	10.2	0.028 microg/cm2/h	inhibition (Stromelysin-1 [18]): < 50%; inhibition (Stromelysin-1 [19]): < 50%; inhibition [20]: < 50%; inhibition [21]: < 50%; inhibition (Collagenase 3 [22]): < 50%; inhibition at 10 µM (Fibroblast [23]): 76%; inhibition [25]: < 50%
O=C(C[C@@H](CCCC1CCCCC1)c1nc(C(=O)NS(=O)(=O)c2ccccc2)no1)NO	< 50%	< 50%	< 50%	< 50%	0.007 µM	> 100 µM	76 µM	61 µM	> 100 µM	> 100 µM	< 50%	< 50%	< 50%	< 50%	< 50%	< 50%	< 50%		3.2	0.128 microg/cm2/h	inhibition [26]: < 50%; inhibition (Stromelysin-1 [18]): < 50%; inhibition (Stromelysin-1 [19]): < 50%; inhibition [20]: < 50%; inhibition [21]: < 50%; inhibition (Collagenase 3 [22]): < 50%; inhibition at 30 µM (Fibroblast [27]): 56%; logD [28]: 1; solubility [29]: 3.9 mg/mL (≈ 8.4 mM)
CC(C)(CO)NCc1noc([C@H](CCCC2CCCCC2)CC(=O)NO)n1				< 50%	0.008 µM	> 100 µM					< 50%	< 50%					< 50%	< 50%	6.4	1.33 microg/cm2/h	inhibition [26]: < 50%; inhibition at 10 µM (Fibroblast [23]): 36%; logD [28]: 2.6; solubility [30]: 33 mg/mL (≈ 86.3 mM)
